Reference: PMC3076536 (Journal of the American Chemical Society, 2011)

Columns and labels:
GSK3α [1] = molecular target: T1, GSK3α (Homo sapiens, UniProt P49840); assay: Radioactive [γ-33P]ATP kinase activity assay, GSK3α; assay type: biochemical
Procedure, shortened: (§1)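 Commercial human kinase and substrate were used, except the PAK1 kinase domain (residues 249–545), which was expressed and purified in-house. Serial inhibitor concentrations were preincubated 15 min with kinase and substrate in 20 mM MOPS pH 7.0, 30 mM MgCl₂, 0.8 μg/μL BSA and 5% DMSO. The reaction was started with ATP (final 100 μM) plus [γ-³³P]ATP. Reactions were spotted on P81 paper, washed and scintillation-counted. IC50 was the concentration giving background-corrected CPM at 50% of control.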

[2] = molecular target: PAK1 kinase domain (residues 249 to 545) (Homo sapiens, UniProt Q13153); assay: Radioactive [γ-33P]ATP kinase activity assay, PAK1; assay type: biochemical; conditions: read-out: IC50 PAK1; 100 μM ATP
Chain of PAK1 kinase domain (residues 249 to 545) (Q13153 249-545): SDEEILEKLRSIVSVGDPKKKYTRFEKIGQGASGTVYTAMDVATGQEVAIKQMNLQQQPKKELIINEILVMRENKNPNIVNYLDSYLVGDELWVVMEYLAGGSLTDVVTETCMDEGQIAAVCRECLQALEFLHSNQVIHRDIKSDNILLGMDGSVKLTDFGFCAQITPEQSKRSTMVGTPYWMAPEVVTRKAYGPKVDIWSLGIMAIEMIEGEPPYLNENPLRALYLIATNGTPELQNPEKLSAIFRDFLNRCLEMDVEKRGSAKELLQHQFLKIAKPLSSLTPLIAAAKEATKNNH
Procedure, shortened: as §1

PIM1 [3] = molecular target: T2, PIM1 (Homo sapiens, UniProt P11309); assay: Radioactive [γ-33P]ATP kinase activity assay, PIM1; assay type: biochemical; conditions: read-out: IC50 PIM1; 100 μM ATP
T2 sequence (P11309 whole entry): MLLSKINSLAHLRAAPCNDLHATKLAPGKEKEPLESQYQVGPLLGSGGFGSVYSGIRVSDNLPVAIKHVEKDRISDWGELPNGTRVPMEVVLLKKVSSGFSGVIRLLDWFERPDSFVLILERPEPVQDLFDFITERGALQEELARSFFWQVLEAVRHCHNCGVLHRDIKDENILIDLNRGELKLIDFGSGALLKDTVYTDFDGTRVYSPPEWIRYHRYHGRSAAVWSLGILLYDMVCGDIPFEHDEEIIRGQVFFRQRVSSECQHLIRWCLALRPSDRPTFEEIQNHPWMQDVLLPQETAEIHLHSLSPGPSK
Procedure, shortened: as §1

DAPK1 = DAPK1 (Homo sapiens, UniProt P53355); assay: Radioactive [γ-33P]ATP kinase activity assay, DAPK1; assay type: biochemical; conditions: read-out: IC50 DAPK1; 100 μM ATP
Chain of DAPK1 (P53355 whole entry): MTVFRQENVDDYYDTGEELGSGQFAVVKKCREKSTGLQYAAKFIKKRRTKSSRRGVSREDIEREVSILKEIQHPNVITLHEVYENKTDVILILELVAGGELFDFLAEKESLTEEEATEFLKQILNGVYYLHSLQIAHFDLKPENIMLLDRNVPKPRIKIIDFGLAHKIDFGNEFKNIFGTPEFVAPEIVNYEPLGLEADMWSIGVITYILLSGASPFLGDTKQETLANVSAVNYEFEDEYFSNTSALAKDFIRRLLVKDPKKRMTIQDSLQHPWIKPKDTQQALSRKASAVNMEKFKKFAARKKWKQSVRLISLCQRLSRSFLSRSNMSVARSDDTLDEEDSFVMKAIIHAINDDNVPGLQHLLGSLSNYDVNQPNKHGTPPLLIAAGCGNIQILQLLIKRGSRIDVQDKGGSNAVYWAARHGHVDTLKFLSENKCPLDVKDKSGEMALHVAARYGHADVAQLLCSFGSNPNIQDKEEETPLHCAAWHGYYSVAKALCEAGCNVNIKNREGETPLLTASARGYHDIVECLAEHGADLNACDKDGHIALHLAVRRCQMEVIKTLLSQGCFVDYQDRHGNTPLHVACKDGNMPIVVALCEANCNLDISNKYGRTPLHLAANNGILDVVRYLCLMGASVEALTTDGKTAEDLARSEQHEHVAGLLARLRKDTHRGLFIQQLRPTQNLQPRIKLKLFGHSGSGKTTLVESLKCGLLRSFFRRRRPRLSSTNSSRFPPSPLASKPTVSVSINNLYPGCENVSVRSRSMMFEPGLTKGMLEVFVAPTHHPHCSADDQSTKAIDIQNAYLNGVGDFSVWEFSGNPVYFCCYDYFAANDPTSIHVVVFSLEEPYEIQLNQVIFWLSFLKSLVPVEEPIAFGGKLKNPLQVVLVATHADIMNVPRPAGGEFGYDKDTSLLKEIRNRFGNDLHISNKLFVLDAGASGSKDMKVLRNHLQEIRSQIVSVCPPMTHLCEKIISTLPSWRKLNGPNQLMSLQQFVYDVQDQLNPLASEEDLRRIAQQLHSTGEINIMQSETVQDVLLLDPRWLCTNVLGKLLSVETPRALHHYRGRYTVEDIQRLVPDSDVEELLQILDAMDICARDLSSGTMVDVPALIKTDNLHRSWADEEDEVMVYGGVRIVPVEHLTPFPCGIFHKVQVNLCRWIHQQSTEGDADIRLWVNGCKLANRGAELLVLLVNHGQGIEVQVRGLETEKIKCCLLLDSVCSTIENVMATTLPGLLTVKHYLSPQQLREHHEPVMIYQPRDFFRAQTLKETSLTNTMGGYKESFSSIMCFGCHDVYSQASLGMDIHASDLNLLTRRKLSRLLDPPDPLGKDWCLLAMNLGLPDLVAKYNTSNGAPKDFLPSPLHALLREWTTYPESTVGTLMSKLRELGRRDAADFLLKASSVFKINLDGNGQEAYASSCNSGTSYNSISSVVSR
Procedure, shortened: as §1

MLCK = assay: Radioactive [γ-33P]ATP kinase activity assay, MLCK; assay type: biochemical, human; conditions: read-out: IC50 MLCK; 100 μM ATP
Procedure, shortened: as §1

FLT4 = FLT4 (Homo sapiens, UniProt P35916); assay: Radioactive [γ-33P]ATP kinase activity assay, FLT4; assay type: biochemical; conditions: read-out: IC50 FLT4; 100 μM ATP
Chain of FLT4 (P35916 25-1363): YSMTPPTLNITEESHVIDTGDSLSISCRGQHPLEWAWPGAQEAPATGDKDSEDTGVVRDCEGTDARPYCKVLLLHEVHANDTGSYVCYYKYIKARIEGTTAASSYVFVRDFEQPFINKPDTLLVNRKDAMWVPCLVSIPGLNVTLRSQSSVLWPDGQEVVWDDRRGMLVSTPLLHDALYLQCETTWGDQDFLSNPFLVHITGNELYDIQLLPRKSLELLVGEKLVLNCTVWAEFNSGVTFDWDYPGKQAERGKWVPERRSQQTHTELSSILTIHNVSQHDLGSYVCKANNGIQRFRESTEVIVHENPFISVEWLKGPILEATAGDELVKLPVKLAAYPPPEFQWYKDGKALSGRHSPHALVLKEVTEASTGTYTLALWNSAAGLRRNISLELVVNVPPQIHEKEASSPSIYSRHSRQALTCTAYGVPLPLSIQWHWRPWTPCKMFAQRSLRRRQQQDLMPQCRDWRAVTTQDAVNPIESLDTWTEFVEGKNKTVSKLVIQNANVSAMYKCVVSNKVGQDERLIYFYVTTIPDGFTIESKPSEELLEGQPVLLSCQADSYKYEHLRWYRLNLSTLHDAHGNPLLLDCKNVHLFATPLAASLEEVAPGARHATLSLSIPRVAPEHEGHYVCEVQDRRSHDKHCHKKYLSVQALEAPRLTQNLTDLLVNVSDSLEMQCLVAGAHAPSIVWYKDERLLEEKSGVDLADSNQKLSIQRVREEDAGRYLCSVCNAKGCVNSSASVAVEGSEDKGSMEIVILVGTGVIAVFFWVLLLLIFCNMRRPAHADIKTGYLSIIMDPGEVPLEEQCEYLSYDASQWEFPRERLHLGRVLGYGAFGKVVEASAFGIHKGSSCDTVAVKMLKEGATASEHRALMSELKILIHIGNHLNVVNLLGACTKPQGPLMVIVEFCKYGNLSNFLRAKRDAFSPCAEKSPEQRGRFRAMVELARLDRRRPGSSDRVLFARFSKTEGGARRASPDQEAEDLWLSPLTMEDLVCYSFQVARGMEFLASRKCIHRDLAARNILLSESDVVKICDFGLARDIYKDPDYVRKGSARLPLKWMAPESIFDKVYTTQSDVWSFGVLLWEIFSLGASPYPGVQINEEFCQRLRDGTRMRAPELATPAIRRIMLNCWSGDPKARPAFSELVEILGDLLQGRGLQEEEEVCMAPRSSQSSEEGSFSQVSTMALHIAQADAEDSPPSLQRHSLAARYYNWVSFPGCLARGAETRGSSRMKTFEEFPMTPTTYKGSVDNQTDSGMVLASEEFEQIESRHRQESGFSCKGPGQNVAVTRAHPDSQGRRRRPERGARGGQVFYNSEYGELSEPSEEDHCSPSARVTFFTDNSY
Procedure, shortened: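 Radiometric assay with commercial human FLT4 and substrate. Serial inhibitor concentrations were preincubated 45 min with kinase and substrate in 20 mM MOPS pH 7.0, 30 mM MgCl₂, 0.8 μg/μL BSA and 5% DMSO. The reaction was started with ATP (final 100 μM) containing [γ-³³P]ATP. Reactions were stopped on P81 paper, washed and scintillation-counted. IC50 was the concentration giving 50% of control CPM after background correction.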

GSK3β [4] = molecular target: T3, GSK3β (Homo sapiens, UniProt P49841); assay: Radioactive [γ-33P]ATP kinase activity assay, GSK3β; assay type: biochemical; conditions: read-out: IC50 GSK3β; 100 μM ATP
T3 sequence (P49841 whole entry): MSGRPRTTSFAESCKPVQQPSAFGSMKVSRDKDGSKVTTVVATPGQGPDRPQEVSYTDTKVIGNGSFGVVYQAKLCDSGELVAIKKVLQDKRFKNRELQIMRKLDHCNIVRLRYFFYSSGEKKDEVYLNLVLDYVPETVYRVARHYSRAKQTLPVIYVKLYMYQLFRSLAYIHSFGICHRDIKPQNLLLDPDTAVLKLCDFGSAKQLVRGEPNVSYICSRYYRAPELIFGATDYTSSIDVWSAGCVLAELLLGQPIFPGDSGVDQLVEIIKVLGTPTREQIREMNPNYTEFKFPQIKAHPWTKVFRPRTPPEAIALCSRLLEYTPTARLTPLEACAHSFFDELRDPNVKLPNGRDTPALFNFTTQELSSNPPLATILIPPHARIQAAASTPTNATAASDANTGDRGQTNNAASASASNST
Procedure, shortened: as §1

GSK3α [5] = molecular target: T1, GSK3α; assay: Millipore KinaseProfiler single-concentration screen, GSK3α; assay type: biochemical; conditions: compound 10 nM, 10 μM ATP
Procedure, shortened: (§2)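 Single-concentration screen on a commercial panel of human wild-type kinases. Test compound was at 10 nM with 10 μM ATP. Only kinases whose assay concentration was at or below the inhibitor concentration were included, giving 102 kinases. Percentage kinase activity was measured in duplicate and averaged.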

PIM1 [6] = molecular target: T2, PIM1; assay: Millipore KinaseProfiler single-concentration screen, PIM1; assay type: biochemical; conditions: compound 10 nM, 10 μM ATP
Procedure, shortened: as §2

CLK2 = CLK2 (Homo sapiens, UniProt P49760); assay: Millipore KinaseProfiler single-concentration screen, CLK2; assay type: biochemical; conditions: compound 10 nM, 10 μM ATP
Chain of CLK2 (P49760 whole entry): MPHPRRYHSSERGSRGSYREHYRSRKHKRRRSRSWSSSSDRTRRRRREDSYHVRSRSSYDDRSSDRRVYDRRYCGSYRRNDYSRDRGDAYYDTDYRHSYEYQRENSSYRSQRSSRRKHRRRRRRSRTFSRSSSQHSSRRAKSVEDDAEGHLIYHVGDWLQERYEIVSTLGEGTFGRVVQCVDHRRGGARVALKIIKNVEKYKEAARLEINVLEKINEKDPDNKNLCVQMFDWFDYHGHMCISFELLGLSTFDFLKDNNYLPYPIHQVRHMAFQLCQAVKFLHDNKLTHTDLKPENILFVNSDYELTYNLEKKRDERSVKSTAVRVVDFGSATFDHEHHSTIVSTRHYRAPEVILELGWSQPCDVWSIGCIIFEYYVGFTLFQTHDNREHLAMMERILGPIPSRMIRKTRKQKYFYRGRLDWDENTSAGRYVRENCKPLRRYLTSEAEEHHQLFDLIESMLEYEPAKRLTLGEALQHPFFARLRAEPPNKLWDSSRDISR
Procedure, shortened: as §2

GSK3β [7] = molecular target: T3, GSK3β; assay: Millipore KinaseProfiler single-concentration screen, GSK3β; assay type: biochemical; conditions: compound 10 nM, 10 μM ATP
Procedure, shortened: as §2

[8] = tested on: panels of human wild type protein kinases; assay: Millipore KinaseProfiler selectivity profile over whole panel; assay type: biochemical; conditions: compound 10 nM, 10 μM ATP, panel of 102 kinases
Procedure, shortened: as §2

T1 sequence (P49840 whole entry, the tested form may be a part): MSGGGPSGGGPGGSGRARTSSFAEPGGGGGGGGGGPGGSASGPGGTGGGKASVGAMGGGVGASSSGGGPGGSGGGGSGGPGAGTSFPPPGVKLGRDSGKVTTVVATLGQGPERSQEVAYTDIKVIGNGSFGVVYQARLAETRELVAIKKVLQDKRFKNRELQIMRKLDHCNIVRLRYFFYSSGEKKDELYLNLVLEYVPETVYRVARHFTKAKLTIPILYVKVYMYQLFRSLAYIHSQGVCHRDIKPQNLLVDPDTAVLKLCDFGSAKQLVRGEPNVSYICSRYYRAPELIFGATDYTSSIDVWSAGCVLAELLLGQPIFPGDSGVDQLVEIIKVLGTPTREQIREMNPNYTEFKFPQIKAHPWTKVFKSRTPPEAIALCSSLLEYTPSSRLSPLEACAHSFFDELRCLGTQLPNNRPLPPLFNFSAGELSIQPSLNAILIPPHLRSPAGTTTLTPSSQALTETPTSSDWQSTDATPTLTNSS

IC50 value ratio of GSK3α/PAK1 (GSK3α [1]; 100 μM ATP): < 0.000009
selectivity for the α- over β-isoform of GSK3 (GSK3α [1]; IC50 ratio, 100 μM ATP): ca. 7 fold
lower IC50 value compared to respective pyridocarbazole ligand, GSK3α (GSK3α [1]; metal complex vs free ligand): 8890 fold
IC50 (GSK3α [1]; read-out: IC50 GSK3α, 100 μM ATP): 0.9 nM
IC50 [2]: > 100000 nM
IC50 (PIM1 [3]): 14 nM
IC50 (DAPK1): 22800 nM
IC50 (MLCK): 22 nM
IC50 (FLT4): 1180 nM
IC50 (GSK3β [4]): 6 nM
residual activity GSK3α (GSK3α [5]): 6%
residual activity PIM1 (PIM1 [6]): 13%
residual activity CLK2 (CLK2): 33%
residual activity GSK3β (GSK3β [7]): 58%
SMILES: Nc1cnc2c(c1)c1c(c3c4ccccc4[n-]c23)C(=O)NC1=O.[C-]#[O+].[Cl][Ru+3].[NH-]Cc1ccccn1 [Λ-OS1]
number of kinases out of 102 with activity higher than 75% [8]: 98
